Test results reported in ChEMBL document CHEMBL1671850, “Discovery of a benzo[e]pyrimido-[5,4-b][1,4]diazepin-6(11H)-one as a Potent and Selective Inhibitor of Big MAP Kinase 1” (ACS Med Chem Lett, 2011).

Legend:
[1] = molecular target: Mitogen-activated protein kinase 7 (Homo sapiens, UniProt Q13164); test: Inhibition of EGF-induced BMK1 autophosphorylation in human HeLa cells by SDS-PAGE analysis; assay type: cell-based
[2] = molecular target: Protein-tyrosine kinase 6 (Homo sapiens) (UniProt Q13882); test: Binding affinity to BRK at 10 uM by immobilized ligand displacement assay
Outline: (§1)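 Ambit KINOMEScan competition binding panel (402 kinases). Kinase displacement from an immobilized ligand is read relative to a DMSO control. Hits are kinases showing more than […] displacement. The text gives the test concentration as 10 μM.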

[3] = molecular target: Macrophage colony-stimulating factor 1 receptor (Homo sapiens) (UniProt P07333); test: Binding affinity to c-FMS at 10 uM by immobilized ligand displacement assay; outline: as §1
[4] = molecular target: Myosin light chain kinase family member 4 (Homo sapiens) (UniProt Q86YV6); test: Binding affinity to MYLK4 at 10 uM by immobilized ligand displacement assay; outline: as §1
[5] = system: Mast/stem cell growth factor receptor Kit (Homo sapiens), P10721 [L576P]; test: Binding affinity to KIT L576P mutant at 10 uM by immobilized ligand displacement assay; outline: as §1
[6] = molecular target: Cyclin-G-associated kinase (Homo sapiens) (UniProt O14976); test: Binding affinity to GAK at 10 uM by immobilized ligand displacement assay; outline: as §1
[7] = system: Tyrosine-protein kinase ABL1 (Homo sapiens), P00519 [F317I]; test: Binding affinity to ABL1 F317I mutant at 10 uM by immobilized ligand displacement assay; outline: as §1
[8] = Oral bioavailability in rat at 2 mg/kg; assay type: ADME, organism-based; conditions: in vivo
Outline: (§2)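 Single-dose pharmacokinetics: rats given 1 mg/kg intravenous or 2 mg/kg oral; mice given 1 mg/kg intravenous or 10 mg/kg oral. Plasma concentration profiles yield Tmax, Cmax, AUC0-∞, half-life, plasma clearance, Vss and oral bioavailability.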

HeLa = test: Antitumor activity against human HeLa cells xenografted in mouse assessed as inhibition of tumor growth at 50 mg/kg, ip bid for 28 days; assay type: functional; conditions: route intraperitoneal
Outline: (§3)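 HeLa cell xenograft in mice; tumor-bearing animals injected intraperitoneally with 50 mg/kg or vehicle solution twice daily for 28 days; tumor growth compared against vehicle.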

[9] = Tmax in rat at 2 mg/kg, po; assay type: ADME, organism-based; set-up: dose 2 mg/kg, route oral; conditions: in vivo; outline: as §2
[10] = AUC (0 to infinity) in rat at 2 mg/kg, po; assay type: ADME, organism-based; set-up: time infinity, dose 2 mg/kg, route oral; conditions: plasma; outline: as §2
[11] = Tmax in rat at 1 mg/kg, iv; assay type: ADME, organism-based; set-up: dose 1 mg/kg, route intravenous; conditions: in vivo; outline: as §2
Rattus norvegicus = test: Half life in rat at 2 mg/kg, po; assay type: ADME, organism-based; set-up: dose 2 mg/kg, route oral; conditions: in vivo; outline: as §2
[12] = Volume of distribution at steady state in rat at 1 mg/kg, iv; assay type: ADME, organism-based; set-up: dose 1 mg/kg, route intravenous; conditions: in vivo, read-out: Vdss; outline: as §2
[13] = Cmax in rat at 2 mg/kg, po; assay type: ADME, organism-based; set-up: dose 2 mg/kg, route oral; conditions: in vivo; outline: as §2
Mus musculus = test: Toxicity in human HeLa cells xenografted mouse assessed as tolerability at 50 mg/kg ip bid for 28 days; assay type: organism-based; set-up: dose 50 mg/kg, route intraperitoneal; conditions: in vivo; outline: as §3
[14] = Half life in rat at 1 mg/kg, iv; assay type: ADME, organism-based; set-up: dose 1 mg/kg, route intravenous; conditions: in vivo; outline: as §2
[15] = Plasma clearance in rat at 2 mg/kg, po; assay type: ADME, organism-based; set-up: dose 2 mg/kg, route oral; outline: as §2
[16] = Cmax in rat at 1 mg/kg, iv; assay type: ADME, organism-based; set-up: dose 1 mg/kg, route intravenous; conditions: in vivo; outline: as §2
[17] = Plasma clearance in rat at 1 mg/kg, iv; assay type: ADME, organism-based; set-up: dose 1 mg/kg, route intravenous; outline: as §2
[18] = AUC (0 to infinity) in rat at 1 mg/kg, iv; assay type: ADME, organism-based; set-up: time infinity, dose 1 mg/kg, route intravenous; conditions: plasma; outline: as §2
BPH-1 = test: Antiproliferative activity against human BPH1 cells after 72 hrs; assay type: functional, cell-based; conditions: BPH-1, 72 h
[19] = AUC (0 to infinity) in mouse at 10 mg/kg, po; assay type: ADME, organism-based; set-up: time infinity, dose 10 mg/kg, route oral; conditions: plasma; outline: as §2
[20] = Oral bioavailability in mouse at 10 mg/kg; assay type: ADME, organism-based; conditions: in vivo; outline: as §2
NCI-H522 = test: Antiproliferative activity against human NCI-H522 cells after 72 hrs; assay type: functional, cell-based; conditions: NCI-H522, 72 h
[21] = Cmax in mouse at 10 mg/kg, po; assay type: ADME, organism-based; set-up: dose 10 mg/kg, route oral; conditions: in vivo; outline: as §2
MCF7 = test: Antiproliferative activity against human MCF7 cells after 72 hrs; assay type: functional, cell-based; conditions: MCF7, 72 h
[22] = Plasma clearance in mouse at 1 mg/kg, iv; assay type: ADME, organism-based; set-up: dose 1 mg/kg, route intravenous; outline: as §2
PC-3 = test: Antiproliferative activity against human PC3 cells after 72 hrs; assay type: functional, cell-based; conditions: PC-3, 72 h
SK-N-AS = test: Antiproliferative activity against human SK-N-AS cells after 72 hrs; assay type: functional, cell-based
AU565 = test: Antiproliferative activity against human AU565 cells after 72 hrs; assay type: functional, cell-based; conditions: AU565, 72 h
NCI-H1299 = test: Antiproliferative activity against human NCI-H1299 cells after 72 hrs; assay type: functional, cell-based; conditions: NCI-H1299, 72 h
[23] = AUC (0 to infinity) in mouse at 1 mg/kg, iv; assay type: ADME, organism-based; set-up: time infinity, dose 1 mg/kg, route intravenous; conditions: plasma; outline: as §2
[24] = Volume of distribution at steady state in mouse at 1 mg/kg, iv; assay type: ADME, organism-based; set-up: dose 1 mg/kg, route intravenous; conditions: in vivo, read-out: Vdss; outline: as §2
[25] = Half life in mouse at 1 mg/kg, iv; assay type: ADME, organism-based; set-up: dose 1 mg/kg, route intravenous; conditions: in vivo; outline: as §2
[26] = Tmax in mouse at 10 mg/kg, po; assay type: ADME, organism-based; set-up: dose 10 mg/kg, route oral; conditions: in vivo; outline: as §2
[27] = molecular target: Serine/threonine-protein kinase DCLK1 (Homo sapiens, UniProt O15075); test: Binding affinity to DCAMKL1 by immobilized ligand displacement assay
Outline: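 Dissociation constant (Kd) measured in the Ambit KINOMEScan competition binding format, which reads kinase displacement from an immobilized ligand.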

[28] = molecular target: Non-receptor tyrosine-protein kinase TNK1 (Homo sapiens, UniProt Q13470); test: Binding affinity to TNK1 by immobilized ligand displacement assay
Outline: (§4)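 KINOMEscan-type competition binding: displacement of kinase from an immobilized ligand; Kd values determined for individual kinases.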

[29] = molecular target: Serine/threonine-protein kinase DCLK2 (Homo sapiens, UniProt Q8N568); test: Binding affinity to DCAMKL2 by immobilized ligand displacement assay; outline: as §4
Chain of Serine/threonine-protein kinase DCLK2 (Q8N568 whole entry): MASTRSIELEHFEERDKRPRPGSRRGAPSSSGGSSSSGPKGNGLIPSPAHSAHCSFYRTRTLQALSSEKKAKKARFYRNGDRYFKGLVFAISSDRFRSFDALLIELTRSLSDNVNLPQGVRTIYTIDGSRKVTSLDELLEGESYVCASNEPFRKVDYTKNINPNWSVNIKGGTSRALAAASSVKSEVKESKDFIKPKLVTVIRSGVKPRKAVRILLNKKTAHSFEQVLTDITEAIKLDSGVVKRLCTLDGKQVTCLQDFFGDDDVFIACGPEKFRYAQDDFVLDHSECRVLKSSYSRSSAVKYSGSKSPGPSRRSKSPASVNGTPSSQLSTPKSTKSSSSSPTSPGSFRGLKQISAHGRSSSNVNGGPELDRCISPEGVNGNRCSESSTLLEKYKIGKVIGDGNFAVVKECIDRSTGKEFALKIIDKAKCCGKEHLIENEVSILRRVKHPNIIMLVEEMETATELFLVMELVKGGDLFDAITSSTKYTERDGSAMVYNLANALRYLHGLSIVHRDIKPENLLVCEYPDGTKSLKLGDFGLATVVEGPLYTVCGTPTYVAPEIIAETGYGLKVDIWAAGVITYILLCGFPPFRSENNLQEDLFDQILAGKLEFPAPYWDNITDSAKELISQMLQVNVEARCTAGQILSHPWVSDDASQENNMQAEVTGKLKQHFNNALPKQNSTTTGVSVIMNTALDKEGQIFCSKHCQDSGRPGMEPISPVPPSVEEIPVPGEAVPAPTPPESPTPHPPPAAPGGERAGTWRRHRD

Chain of Mitogen-activated protein kinase 7 (Q13164 whole entry): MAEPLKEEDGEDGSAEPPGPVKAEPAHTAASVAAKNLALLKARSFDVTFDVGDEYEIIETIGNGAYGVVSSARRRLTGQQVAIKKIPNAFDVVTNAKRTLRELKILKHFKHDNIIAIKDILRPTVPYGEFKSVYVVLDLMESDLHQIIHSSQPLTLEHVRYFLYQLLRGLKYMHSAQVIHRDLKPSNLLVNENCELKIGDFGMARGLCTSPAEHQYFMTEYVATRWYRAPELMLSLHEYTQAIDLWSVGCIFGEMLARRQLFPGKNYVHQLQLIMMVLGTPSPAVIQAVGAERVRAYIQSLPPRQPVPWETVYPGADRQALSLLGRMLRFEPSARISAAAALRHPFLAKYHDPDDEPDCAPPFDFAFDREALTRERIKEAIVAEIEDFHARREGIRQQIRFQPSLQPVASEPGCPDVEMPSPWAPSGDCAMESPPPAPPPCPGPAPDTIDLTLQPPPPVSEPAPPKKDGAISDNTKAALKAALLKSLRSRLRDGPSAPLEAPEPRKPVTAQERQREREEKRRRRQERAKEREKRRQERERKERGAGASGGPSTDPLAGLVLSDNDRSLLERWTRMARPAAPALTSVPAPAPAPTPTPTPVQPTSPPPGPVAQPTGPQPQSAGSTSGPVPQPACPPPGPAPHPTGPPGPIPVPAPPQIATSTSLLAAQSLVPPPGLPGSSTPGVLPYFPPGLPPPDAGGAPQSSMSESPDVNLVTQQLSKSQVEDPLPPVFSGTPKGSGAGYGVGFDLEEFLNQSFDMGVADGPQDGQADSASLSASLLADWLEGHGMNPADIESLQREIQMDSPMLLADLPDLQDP
Chain of Tyrosine-protein kinase ABL1 (Homo sapiens), P00519 [F317I] (P00519 whole entry F317I): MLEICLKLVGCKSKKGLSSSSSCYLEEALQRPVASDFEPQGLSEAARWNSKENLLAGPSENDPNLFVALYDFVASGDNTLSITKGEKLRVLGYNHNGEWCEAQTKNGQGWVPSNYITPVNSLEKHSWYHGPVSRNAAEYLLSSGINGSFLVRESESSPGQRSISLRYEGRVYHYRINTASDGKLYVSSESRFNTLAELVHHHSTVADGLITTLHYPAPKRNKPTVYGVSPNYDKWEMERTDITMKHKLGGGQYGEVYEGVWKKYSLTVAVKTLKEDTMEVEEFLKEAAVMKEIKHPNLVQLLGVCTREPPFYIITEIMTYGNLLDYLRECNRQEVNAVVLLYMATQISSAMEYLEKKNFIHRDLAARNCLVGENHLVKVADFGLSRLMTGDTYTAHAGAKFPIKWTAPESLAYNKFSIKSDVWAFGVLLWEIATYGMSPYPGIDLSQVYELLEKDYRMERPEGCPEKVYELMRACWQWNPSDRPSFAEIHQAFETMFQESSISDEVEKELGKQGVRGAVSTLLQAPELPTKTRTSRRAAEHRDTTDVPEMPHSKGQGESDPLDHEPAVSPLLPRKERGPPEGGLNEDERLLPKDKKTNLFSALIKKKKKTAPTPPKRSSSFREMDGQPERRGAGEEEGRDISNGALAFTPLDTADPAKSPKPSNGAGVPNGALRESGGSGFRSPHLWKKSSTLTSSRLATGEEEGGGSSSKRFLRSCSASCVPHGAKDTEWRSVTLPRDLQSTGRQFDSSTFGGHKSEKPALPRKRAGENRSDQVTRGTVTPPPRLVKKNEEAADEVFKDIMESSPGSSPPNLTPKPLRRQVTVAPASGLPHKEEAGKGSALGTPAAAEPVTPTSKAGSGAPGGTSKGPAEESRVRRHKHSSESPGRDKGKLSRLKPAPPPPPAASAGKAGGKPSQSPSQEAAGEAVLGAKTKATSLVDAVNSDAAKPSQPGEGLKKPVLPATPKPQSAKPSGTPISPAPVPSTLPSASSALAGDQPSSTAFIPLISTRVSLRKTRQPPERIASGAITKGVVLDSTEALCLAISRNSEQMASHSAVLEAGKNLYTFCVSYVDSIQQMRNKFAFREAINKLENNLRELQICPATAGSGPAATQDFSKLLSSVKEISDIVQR
Chain of Serine/threonine-protein kinase DCLK1 (O15075 whole entry): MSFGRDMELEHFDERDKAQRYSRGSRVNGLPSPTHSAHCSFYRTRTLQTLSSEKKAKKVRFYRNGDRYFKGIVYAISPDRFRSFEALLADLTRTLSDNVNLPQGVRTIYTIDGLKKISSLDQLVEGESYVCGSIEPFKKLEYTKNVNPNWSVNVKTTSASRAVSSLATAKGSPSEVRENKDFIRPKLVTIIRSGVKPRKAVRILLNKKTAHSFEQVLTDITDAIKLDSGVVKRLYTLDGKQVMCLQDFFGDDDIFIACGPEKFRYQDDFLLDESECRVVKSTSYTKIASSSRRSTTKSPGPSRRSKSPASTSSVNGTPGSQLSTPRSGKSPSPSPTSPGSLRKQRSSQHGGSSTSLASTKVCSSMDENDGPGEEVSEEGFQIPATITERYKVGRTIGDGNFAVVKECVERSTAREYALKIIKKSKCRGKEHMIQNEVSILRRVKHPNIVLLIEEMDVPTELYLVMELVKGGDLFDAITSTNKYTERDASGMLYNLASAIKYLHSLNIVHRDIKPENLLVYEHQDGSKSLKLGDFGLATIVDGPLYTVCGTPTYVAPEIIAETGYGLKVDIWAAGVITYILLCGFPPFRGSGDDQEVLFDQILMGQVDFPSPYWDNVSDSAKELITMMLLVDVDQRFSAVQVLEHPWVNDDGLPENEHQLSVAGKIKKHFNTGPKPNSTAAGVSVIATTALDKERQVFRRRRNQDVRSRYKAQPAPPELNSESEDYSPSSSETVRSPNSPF
Chain of Mast/stem cell growth factor receptor Kit (Homo sapiens), P10721 [L576P] (P10721 whole entry L576P): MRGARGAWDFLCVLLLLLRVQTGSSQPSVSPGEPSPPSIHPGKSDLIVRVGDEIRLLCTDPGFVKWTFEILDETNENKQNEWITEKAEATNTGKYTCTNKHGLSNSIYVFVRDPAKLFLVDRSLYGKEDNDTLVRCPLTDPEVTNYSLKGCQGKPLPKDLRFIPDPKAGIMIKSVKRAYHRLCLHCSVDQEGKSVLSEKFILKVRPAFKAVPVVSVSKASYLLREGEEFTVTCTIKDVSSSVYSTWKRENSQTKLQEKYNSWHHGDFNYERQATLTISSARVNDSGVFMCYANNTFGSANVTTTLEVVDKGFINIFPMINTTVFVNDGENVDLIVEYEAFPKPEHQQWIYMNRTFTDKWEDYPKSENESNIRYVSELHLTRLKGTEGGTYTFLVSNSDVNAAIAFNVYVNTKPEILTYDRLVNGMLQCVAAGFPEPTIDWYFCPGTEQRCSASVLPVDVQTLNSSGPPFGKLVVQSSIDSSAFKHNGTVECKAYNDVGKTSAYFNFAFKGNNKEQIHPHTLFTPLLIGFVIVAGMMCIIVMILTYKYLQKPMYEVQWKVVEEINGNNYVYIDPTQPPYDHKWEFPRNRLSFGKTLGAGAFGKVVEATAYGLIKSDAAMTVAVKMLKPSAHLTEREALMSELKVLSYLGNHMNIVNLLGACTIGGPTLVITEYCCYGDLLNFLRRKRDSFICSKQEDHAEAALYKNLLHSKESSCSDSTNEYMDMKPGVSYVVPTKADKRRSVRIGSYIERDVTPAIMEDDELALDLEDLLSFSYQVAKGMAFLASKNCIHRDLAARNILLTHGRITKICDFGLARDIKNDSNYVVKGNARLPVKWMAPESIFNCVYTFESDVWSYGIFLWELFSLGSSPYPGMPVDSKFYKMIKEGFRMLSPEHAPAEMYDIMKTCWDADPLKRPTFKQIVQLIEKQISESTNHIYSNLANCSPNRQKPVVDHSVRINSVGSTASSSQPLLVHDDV
Chain of Myosin light chain kinase family member 4 (Homo sapiens) (Q86YV6 whole entry): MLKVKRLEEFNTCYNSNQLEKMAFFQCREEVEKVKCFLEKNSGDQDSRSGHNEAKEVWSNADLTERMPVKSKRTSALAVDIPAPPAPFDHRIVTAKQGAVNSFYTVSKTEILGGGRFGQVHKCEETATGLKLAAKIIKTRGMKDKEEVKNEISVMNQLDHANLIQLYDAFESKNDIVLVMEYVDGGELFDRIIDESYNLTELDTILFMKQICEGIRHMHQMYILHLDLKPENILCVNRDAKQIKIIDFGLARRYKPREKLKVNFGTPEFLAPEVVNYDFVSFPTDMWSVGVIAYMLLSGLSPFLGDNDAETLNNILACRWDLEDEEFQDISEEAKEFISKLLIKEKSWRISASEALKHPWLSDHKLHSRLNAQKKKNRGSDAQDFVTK

## CN1C(=O)c2ccccc2N(C)c2nc(Nc3ccc(S(N)(=O)=O)cc3)ncc21
[1]
  IC50: 310 nM

## COc1cc(N2CCN(C)CC2)ccc1Nc1ncc2c(n1)N(C)c1ccccc1C(=O)N2
[2]
  inhibition: > 90%
[3]
  inhibition: > 90%
[4]
  inhibition: > 90%
[5]
  inhibition: > 90%
[6]
  inhibition: > 90%
[7]
  inhibition: > 90%

## CCN1c2ccccc2C(=O)N(C)c2cnc(Nc3ccc(N4CCN(C)CC4)cc3OC)nc21
[1]
  IC50: 200 nM

## CCOc1cc(N2CCC(O)CC2)ccc1Nc1ncc2c(n1)N(C)c1ccccc1C(=O)N2C
[8]
  bioavailability: 68.6%
HeLa
  inhibition in vivo at 50 mg/kg: 95%
[9]
  Tmax: 30 min
[10]
  AUC(0-inf): 903 ng·h/mL
[11]
  Tmax: 4.8 min
Rattus norvegicus
  t1/2: 3.4 h
[12]
  Vd: 3.4 L/kg
[13]
  Cmax: 247 ng/mL
Mus musculus
  Activity: Non-toxic
[14]
  half-life: 120 min
[15]
  CL/F: 37 mL/min/kg
[16]
  Cmax: 439 ng/mL
[17]
  clearance: 25.5 mL/min/kg
[18]
  AUC(0-inf): 658 ng·h/mL

## COc1cc(N2CCN(C)CC2)ccc1Nc1ncc2c(n1)N(C1CCCC1)c1ccccc1C(=O)N2C
[1]
  IC50: 200 nM

## COc1cc(C2CCN(C)CC2)ccc1Nc1ncc2c(n1)N(C)c1ccccc1C(=O)N2C
[1]
  IC50: 260 nM

## COc1cc(N2CCN(C)CC2)ccc1Nc1ncc2c(n1)N(C)c1ccc(Cl)cc1C(=O)N2C
[1]
  IC50: 1240 nM

## COc1cc(C(=O)N2CCC(N3CCCC3)CC2)ccc1Nc1ncc2c(n1)N(C)c1ccccc1C(=O)N2C
BPH-1
  EC50: 1600 nM
[19]
  AUC(0-inf): 7870 ng·h/mL
[20]
  bioavailability: 86.6%
NCI-H522
  EC50: 950 nM
[21]
  Cmax: 1290 ng/mL
[1]
  IC50: 130 nM
MCF7
  EC50: > 10 µM
[22]
  clearance: 18.4 mL/min/kg
PC-3
  EC50: 3.6 µM
SK-N-AS
  EC50: 4.4 µM
AU565
  EC50: > 10 µM
NCI-H1299
  EC50: 4.2 µM
[23]
  AUC(0-inf): 907 ng·h/mL
[24]
  Vd: 5.36 L/kg
[25]
  half-life: 157 min
[26]
  Tmax: 2 h

## COc1cc(C(=O)NCCN(C)C)ccc1Nc1ncc2c(n1)N(C)c1ccccc1C(=O)N2C
[1]
  IC50: 240 nM

## COc1cc(N2CCN(C)CC2)ccc1Nc1ncc2c(n1)N(C(C)C)c1ccccc1C(=O)N2C
[1]
  IC50: 230 nM

## COc1cc(N2CCN(C)CC2)ccc1Nc1ncc2c(n1)N(C)c1ccccc1C(=O)N2C
[27]
  Kd: 1.2 nM
[28]
  Kd: 29 nM
[29]
  Kd: 10 nM

## COc1cc(N2CCN(C)CC2)ccc1Nc1ncc2c(n1)N(C)c1cc(F)ccc1C(=O)N2C
[1]
  IC50: 1320 nM

## COc1cc(N2CCNCC2)ccc1Nc1ncc2c(n1)N(C)c1ccccc1C(=O)N2C
[1]
  IC50: 230 nM

## COc1cc(N2CCC(O)CC2)ccc1Nc1ncc2c(n1)N(C)c1ccccc1C(=O)N2C
[1]
  IC50: 240 nM

## COc1cc(N2CCN(C)CC2)ccc1Nc1ncc2c(n1)N(C)c1cc(Cl)ccc1C(=O)N2C
[1]
  IC50: 11400 nM

## COc1cc(C(=O)NC2CCN(C)CC2)ccc1Nc1ncc2c(n1)N(C)c1ccccc1C(=O)N2C
[1]
  IC50: 320 nM

## COc1cc(N2CCN(C)CC2)ccc1Nc1ncc2c(n1)N(C)c1ccc(C)cc1C(=O)N2C
[1]
  IC50: 3100 nM

## COc1cc(N2CCOCC2)ccc1Nc1ncc2c(n1)N(C)c1ccccc1C(=O)N2C
[1]
  IC50: 260 nM

## Cc1cc(N2CCN(C)CC2)ccc1Nc1ncc2c(n1)N(C)c1ccccc1C(=O)N2C
[1]
  IC50: 280 nM
